Experimental data published in ChEMBL document CHEMBL1125014, “Synthesis and structure-activity relationships of new 9-N-alkyl derivatives of 9(S)-erythromycylamine” (1990).
Converted amounts (≈) assume the structure as drawn.

How the values were obtained:
Format in all cases: functional
[1] = system: Staphylococcus epidermidis; test: (§1) MIC value was measured against staphylococcus epidermidis.
Outline: (§2)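 Susceptibility determined by standard agar-dilution method against a panel of bacterial strains.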

Streptococcus pyogenes [2] = test: MIC value measured against streptococcus pyogenes C203
Staphylococcus aureus [3] = test: MIC value measured against staphylococcus aureus X1
Streptococcus pneumoniae [4] = test: MIC value measured against streptococcus pneumoniae Park1
Haemophilus influenzae [5] = test: MIC value was measured against haemophilus influenzae CL
Staphylococcus aureus [6] = test: Effective dose against mice infected with Staphylococcus aureus after peroral administration (in vivo); settings: in Mus musculus, po
Streptococcus pyogenes [7] = test: Effective dose against mice infected with streptococcus pyogenes after peroral administration (in vivo); settings: in Mus musculus, po
Haemophilus influenzae [8] = test: MIC value was measured against haemophilus influenzae.; outline: as §2
Streptococcus pneumoniae [9] = test: Effective dose against mice infected with streptococcus pneumoniae after peroral administration (in vivo); settings: in Mus musculus, po
Mus musculus [10] = test: ED50 value was measured against staphylococcus aureus after sc administration in mice (in vivo, in experiment 3)
Outline: (§3)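 Infected mice were dosed orally or subcutaneously at 1 and 5 h postinfection, 0.25 mL of antibiotic solution in 10% aqueous ethanol per dose. Tartaric acid was added where needed for solubility. Several dose concentrations were tested to give the ED50.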

Enterococcus faecalis = test: MIC value was measured against streptococcus faecalis X66; outline: as §2
Mus musculus [11] = test: ED50 value was measured against streptococcus pneumoniae after sc administration in mice (in vivo, in experiment 3); outline: as §3
Streptococcus pneumoniae [12] = test: MIC value was measured against streptococcus pneumoniae park1; outline: as §2
[13] = system: Staphylococcus epidermidis; test: microbe, parasite or virus in culture
Mus musculus [14] = test: ED50 value was measured against streptococcus pyogenes after sc administration in mice (in vivo, in experiment 3); outline: as §3
Mus musculus [15] = test: ED50 value was measured against streptococcus pneumoniae after po administration in mice (in vivo, in experiment 3); outline: as §3
Mus musculus [16] = test: ED50 value was measured against streptococcus pyogenes after po administration in mice (in vivo, in experiment 3); outline: as §3
Mus musculus [17] = test: ED50 value was measured against staphylococcus aureus after po administration in mice (in vivo, in experiment 3); outline: as §3
[18] = system: Staphylococcus epidermidis; test: MIC value was measured against staphylococcus epidermidis 222; outline: as §2
Mus musculus [19] = test: ED50 value was measured against staphylococcus aureus after sc administration in mice in vivo, in experiment 3); outline: as §3
Mus musculus [20] = test: ED50 value was measured against streptococcus pyogenes after sc administration in mice in vivo, in experiment 3); outline: as §3
Mus musculus [21] = test: ED50 value was measured against streptococcus pneumoniae after po administration in mice in vivo, in experiment 3); outline: as §3
Mus musculus [22] = test: ED50 value was measured against streptococcus pneumoniae after sc administration in mice in vivo, in experiment 3); outline: as §3
Mus musculus [23] = test: ED50 value was measured against staphylococcus aureus after po administration in mice in vivo, in experiment 3); outline: as §3
Bacteria [24] = test: as §1; outline: as §2
Bacteria [25] = test: MIC value was measured against streptococcus pyogenes.; outline: as §2

Structure (SMILES) | MIC (Streptococcus pyogenes [2]) [µg/mL] | MIC (Staphylococcus aureus [3]) [µg/mL] | MIC (Haemophilus influenzae [5]) [µg/mL] | MIC (Haemophilus influenzae [8]) [µg/mL] | MIC (Enterococcus faecalis) [µg/mL] | MIC (Streptococcus pneumoniae [12]) [µg/mL] | MIC [13] [µg/mL] | ED50 (Staphylococcus aureus [6]) [mg/kg] | ED50 (Streptococcus pyogenes [7]) [mg/kg] | ED50 (Streptococcus pneumoniae [9]) [mg/kg] | ED50 (Mus musculus [16]) [mg/kg] | other results
CCC(CC)CN[C@@H]1[C@H](C)[C@@H](O)[C@](C)(O)[C@@H](CC)OC(=O)[C@H](C)[C@@H](OC2CC(C)(OC)C(O)C(C)O2)[C@H](C)[C@@H](OC2OC(C)CC(N(C)C)C2O)[C@](C)(O)C[C@H]1C (stereo partly drawn) | 0.015 (≈ 0.0183 µM) | 0.5 (≈ 0.61 µM) | 2 (≈ 2.44 µM) | 2 (≈ 2.44 µM) |  |  |  | 22 | 10 | 17 |  | MIC [1]: 0.5 µg/mL (≈ 0.61 µM); MIC (Streptococcus pneumoniae [4]): 0.015 µg/mL (≈ 0.0183 µM)
CCCN1C(C)O[C@@H]2[C@@H](C)[C@@H]1[C@H](C)C[C@@](C)(O)[C@H](OC1OC(C)CC(N(C)C)C1O)[C@@H](C)[C@H](OC1CC(C)(OC)C(O)C(C)O1)[C@@H](C)C(=O)O[C@H](CC)[C@@]2(C)O (stereo partly drawn) | 0.06 (≈ 0.0747 µM) | 1 (≈ 1.25 µM) | 1 (≈ 1.25 µM) |  | 0.25 (≈ 0.311 µM) | 0.015 (≈ 0.0187 µM) |  |  |  |  |  | MIC [18]: 0.25 µg/mL (≈ 0.311 µM)
CC[C@H]1OC(=O)[C@H](C)[C@@H](OC2CC(C)(OC)C(O)C(C)O2)[C@H](C)[C@@H](OC2OC(C)CC(N(C)C)C2O)[C@](C)(O)C[C@@H](C)[C@@H]2NC(COCCOC)O[C@H]([C@H]2C)[C@]1(C)O (stereo partly drawn) | 0.12 (≈ 0.144 µM) | 0.5 (≈ 0.599 µM) | 2 (≈ 2.39 µM) |  | 0.25 (≈ 0.299 µM) | 0.06 (≈ 0.0718 µM) | 0.5 (≈ 0.599 µM) | > 50 | 43 | 32 | 34 | ED50 (Mus musculus [19]): 1 mg/kg; ED50 (Mus musculus [20]): 0.6 mg/kg; ED50 (Mus musculus [21]): 23 mg/kg; ED50 (Mus musculus [22]): < 0.6 mg/kg; ED50 (Mus musculus [23]): 27 mg/kg

Second part, led by results:

MIC (Streptococcus pyogenes [2]) [µg/mL] | MIC (Staphylococcus aureus [3]) [µg/mL] | MIC (Haemophilus influenzae [5]) [µg/mL] | MIC (Haemophilus influenzae [8]) [µg/mL] | MIC (Enterococcus faecalis) [µg/mL] | MIC (Streptococcus pneumoniae [12]) [µg/mL] | MIC [13] [µg/mL] | Structure (SMILES) | ED50 (Staphylococcus aureus [6]) [mg/kg] | ED50 (Streptococcus pyogenes [7]) [mg/kg] | ED50 (Streptococcus pneumoniae [9]) [mg/kg] | ED50 (Mus musculus [16]) [mg/kg] | other results
0.12 (≈ 0.155 µM) | 0.5 (≈ 0.645 µM) | 8 (≈ 10.3 µM) |  | 0.5 (≈ 0.645 µM) | 0.12 (≈ 0.155 µM) | 0.5 (≈ 0.645 µM) | CCC1N[C@@H]2[C@H](C)[C@@H](O1)[C@](C)(O)[C@@H](CC)OC(=O)[C@H](C)[C@@H](OC1CC(C)(OC)C(O)C(C)O1)[C@H](C)[C@@H](OC1OC(C)CC(N(C)C)C1O)[C@](C)(O)C[C@H]2C (stereo partly drawn) | 34 | 35 | 30 | 19 | ED50 (Mus musculus [10]): 0.8 mg/kg; ED50 (Mus musculus [11]): < 0.6 mg/kg; ED50 (Mus musculus [14]): < 0.6 mg/kg; ED50 (Mus musculus [15]): 17 mg/kg; ED50 (Mus musculus [17]): 20 mg/kg
 | 16 (≈ 19.9 µM) | 2 (≈ 2.49 µM) | 2 (≈ 2.49 µM) |  |  |  | CC[C@H]1OC(=O)[C@H](C)[C@@H](OC2CC(C)(OC)C(O)C(C)O2)[C@H](C)[C@@H](OC2OC(C)CC(N(C)C)C2O)[C@](C)(O)C[C@@H](C)[C@H](N2CCCCC2)[C@H](C)[C@@H](O)[C@]1(C)O (stereo partly drawn) | > 44 | 24 | 21 |  | MIC (Bacteria [24]): 8 µg/mL (≈ 9.96 µM); MIC (Bacteria [25]): 1 µg/mL (≈ 1.25 µM)
